According to ChEMBL document CHEMBL1143842, “Efficacy of tachyplesin III, colistin, and imipenem against a multiresistant Pseudomonas aeruginosa strain” (Antimicrob Agents Chemother, 2007):
Values after ≈ are worked out from the molar mass of the structure shown. Active and inactive are the calls of the source. No cut-off for these calls is given here.

Tests used:
Pseudomonas aeruginosa [1] = assay: Reduction of Pseudomonas aeruginosa clinical isolate infection induced TNFalpha levels in BALB/c mouse plasma after 24 hrs by ELISA; assay type: functional, organism-based
How it was run: (§1)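 Male BALB/c mice were infected i.v. with 2.0 × 10^7 CFU and treated i.v. immediately afterwards. Tail-vein plasma was sampled at 0, 6, 12, 24 and 48 h. IL-6 and TNF-α were measured by ELISA in duplicate, with sensitivity limits of 12 pg/ml and 0.05 ng/ml respectively.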

Pseudomonas aeruginosa [2] = assay: Reduction of Pseudomonas aeruginosa clinical isolate infection induced IL6 levels in BALB/c mouse plasma after 24 hrs by ELISA; assay type: functional, organism-based; how it was run: as §1
Pseudomonas aeruginosa [3] = assay: Reduction of Pseudomonas aeruginosa ATCC 27853 infection induced TNFalpha levels in BALB/c mouse plasma after 24 hrs by ELISA; assay type: functional, organism-based; how it was run: as §1
Pseudomonas aeruginosa [4] = assay: Reduction of Pseudomonas aeruginosa ATCC 27853 infection induced IL6 levels in BALB/c mouse plasma after 24 hrs by ELISA; assay type: functional, organism-based; how it was run: as §1
Pseudomonas aeruginosa [5] = assay: Reduction of Pseudomonas aeruginosa ATCC 27853 infection induced endotoxin levels in BALB/c mouse plasma after 24 hrs by ELISA; assay type: functional, organism-based
Pseudomonas aeruginosa [6] = assay: Reduction of Pseudomonas aeruginosa clinical isolate infection induced endotoxin levels in BALB/c mouse plasma after 24 hrs by ELISA; assay type: functional, organism-based
Pseudomonas aeruginosa [7] = assay: Antibacterial activity against Pseudomonas aeruginosa clinical isolates infected in BALB/c mouse blood at 20 mg/kg, iv after 24 hrs; assay type: functional
How it was run: (§2)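 Male BALB/c mice (25–30 g) were anesthetized with ketamine 30 mg/kg i.m. They were challenged via the tail vein with 2.0 × 10^7 CFU log-phase bacteria in saline. Drug or saline was given i.v. immediately after challenge, 20 mice per group. Tail-vein blood was taken at 24 h, serially diluted and plated on blood agar for 48 h at 35°C, and CFU were counted. Detection limit was 10 CFU/ml.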

Pseudomonas aeruginosa [8] = assay: Antimicrobial activity against Pseudomonas aeruginosa clinical isolates by broth microdilution method; assay type: functional
How it was run: (§3)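 CLSI broth microdilution in Mueller-Hinton broth with an inoculum of 5 × 10^5 CFU/ml, incubated 18 h at 37°C in air. Plates were shaken throughout when the peptide was tested. The MIC was the lowest concentration inhibiting visible growth. Run in triplicate.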

Pseudomonas aeruginosa [9] = assay: Effect on Pseudomonas aeruginosa clinical isolate induced sepsis in BALB/c mouse assessed as mortality at 20 mg/kg, iv for 72 hrs; assay type: functional
How it was run: (§4)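 Male BALB/c mice, 25–30 g, housed singly, anesthetized with ketamine 30 mg/kg im. Log-phase bacteria (grown in brain heart infusion broth, resuspended in saline) given iv via tail vein, 2.0 × 10^7 CFU. Drug at 1 or 20 mg/kg iv immediately post-challenge; saline controls. 20 mice/group; lethality over 72 h, compared by Fisher's exact test.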

Pseudomonas aeruginosa [10] = assay: Antimicrobial activity against Pseudomonas aeruginosa ATCC 27853 by broth microdilution method; assay type: functional; how it was run: as §3
Pseudomonas aeruginosa [11] = assay: Antibacterial activity against Pseudomonas aeruginosa ATCC 27853 infected in BALB/c mouse blood at 20 mg/kg, iv after 24 hrs; assay type: functional; how it was run: as §2
Pseudomonas aeruginosa [12] = assay: Effect on Pseudomonas aeruginosa ATCC 27853 induced sepsis in BALB/c mouse assessed as mortality at 20 mg/kg, iv for 72 hrs; assay type: functional; how it was run: as §4
Pseudomonas aeruginosa [13] = assay: Effect on Pseudomonas aeruginosa clinical isolate induced sepsis in BALB/c mouse assessed as mortality at 1 mg/kg, iv for 72 hrs; assay type: functional; how it was run: as §4
Pseudomonas aeruginosa [14] = assay: Antibacterial activity against Pseudomonas aeruginosa ATCC 27853 infected in BALB/c mouse blood at 1 mg/kg, iv after 24 hrs; assay type: functional; how it was run: as §2
Pseudomonas aeruginosa [15] = assay: Effect on Pseudomonas aeruginosa ATCC 27853 induced sepsis in BALB/c mouse assessed as mortality at 1 mg/kg, iv for 72 hrs; assay type: functional; how it was run: as §4
Pseudomonas aeruginosa [16] = assay: Antibacterial activity against Pseudomonas aeruginosa clinical isolates infected in BALB/c mouse blood at 1 mg/kg, iv after 24 hrs; assay type: functional; how it was run: as §2

Compound: CC[C@H](C)[C@H](NC(=O)CNC(=O)[C@H](CCCNC(=N)N)NC(=O)[C@H](Cc1ccc(O)cc1)NC(=O)[C@H](CS)NC(=O)[C@@H](NC(=O)[C@H](CCCNC(=N)N)NC(=O)[C@H](Cc1ccccc1)NC(=O)[C@H](CS)NC(=O)[C@H](Cc1c[nH]c2ccccc12)NC(=O)[C@@H](N)CCCCN)C(C)C)C(=O)N[C@@H](CS)C(=O)N[C@@H](Cc1ccc(O)cc1)C(=O)N[C@@H](CCCNC(=N)N)C(=O)N[C@@H](CCCCN)C(=O)N[C@@H](CS)C(=O)NC(CCCNC(=N)N)C(N)=O (single isomer, unassigned) [TACHYPLESIN III]
- Activity (Pseudomonas aeruginosa [1]): Active
- Activity (Pseudomonas aeruginosa [2]): Active
- Activity (Pseudomonas aeruginosa [3]): Active
- Activity (Pseudomonas aeruginosa [4]): Active
- Activity (Pseudomonas aeruginosa [5]): Active
- Activity (Pseudomonas aeruginosa [6]): Active

Compound: C[C@@H](O)[C@H]1C(=O)N2C(C(=O)O)=C(SCCNC=N)C[C@H]12 [IMIPENEM ANHYDROUS]
- CFU (Pseudomonas aeruginosa [7]): 8.7 10^6/ml
- MIC (Pseudomonas aeruginosa [8]): 32 µg/mL (≈ 107 µM)
- Activity (Pseudomonas aeruginosa [9]): 80%
- MIC (Pseudomonas aeruginosa [10]): 0.5 µg/mL (≈ 1.67 µM)
- CFU (Pseudomonas aeruginosa [11]): 2.8 10^3/ml
- Activity (Pseudomonas aeruginosa [12]): 30%

Compound: COLISTIN
- Activity (Pseudomonas aeruginosa [13]): 30%
- MIC (Pseudomonas aeruginosa [8]): 8 µg/mL
- Activity (Pseudomonas aeruginosa [1]): Active
- CFU (Pseudomonas aeruginosa [14]): 6 10^4/ml
- Activity (Pseudomonas aeruginosa [2]): Active
- MIC (Pseudomonas aeruginosa [10]): 4 µg/mL
- Activity (Pseudomonas aeruginosa [15]): 40%
- Activity (Pseudomonas aeruginosa [3]): Active
- Activity (Pseudomonas aeruginosa [4]): Active
- Activity (Pseudomonas aeruginosa [5]): Active
- Activity (Pseudomonas aeruginosa [6]): Active
- CFU (Pseudomonas aeruginosa [16]): 1.4 10^4/ml
